This is an account of results in the RNAGym collection of RNA variant scans (doi:10.1126/science.aae0568).

First the molecules themselves.
B1: tRNA (parent)
chain: GUUCCGUUGGCGUAAUGGUAACGCGUCUCCCUCCUAAGGAGAAGACUGCGGGUUCGAGUCCCGUACGGAACG

Fewer inactive variants are shown than the library holds.

The data set covers variants of B1. The experiment in a line: yeast fitness relative to wild type (ratio to wild type); higher = fitter; tRNA-Arg(CCU), competitive growth, 37 C, YPD. The gist of the method:
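A pool of Saccharomyces cerevisiae strains, each with a tRNA-Arg(CCU) gene variant at the native genomic locus, was competed in YPD at 37°C for 24 hours across six parallel replicates. The variants had been chemically synthesised at a 3% per-site mutation rate over 69 sites, and gene amplicons before and after competition were read by 100-nucleotide paired-end sequencing. Darwinian fitness relative to wild type rested on changes in genotype frequencies. Genotypes required ≥ 100 starting reads, and estimates < 0.5 were set to 0.5.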
On to GUUCAGUUGGCGUAAUGGUAACGCGUCUCCCUCCUAAGGAGAAGACUGCGCGUUCGAGUCCCCUCCGGAACG [C5A G51C G63C A65C], for which the yeast fitness was not above 0.5.
On to GUUCAGUUGGCGUAAUCGUAAUGCGUCUCCCUCCUAAGGAGAAGACUGCGGGUUCGAGUGUCGUACGGAACG [C5A G17C C22U C60G C61U], for which the yeast fitness was 0.947.
Take GUUCAGUCGGCGUAAUGGUAGCGCGUCUCCCUCCUAAGGAGAAGACUGCGGGUUCGAGUCCCGUACGGAACG [C5A U8C A21G]: the yeast fitness is 0.53.
For GUUCAGUUGGCGUAAUGGUAACGCGUCUCCCUCCUAAAGAGAAGACCGCGGGUUCGAGUCCCGUACGGAACG [C5A G38A U47C] the value was 0.599; for GUUCAGUUGGCGUAAUGAUAACGCGUCUCCCUCCUAAGGAGAAGACUGCGGCUUCGAGUCCCGUACGGAACG [C5A G18A G52C], not above 0.5.
The same measure for GUUCAGCUGGCGUAAUGGUAACGCGUCUCCCUCCUAAGGAGAAGACUGCGGGUUCGAGUCCCGUCCGGAACG [C5A U7C A65C]: not above 0.5; for GUUCAGUUGGCGUAAUUGUAACGCGUCUCCCUCCUAAGGAGAAGACUGCGGGUUCGAGUCCCGUACGGCGCG [C5A G17U A69C A70G]: not above 0.5.
Take GUUCAGCUGGCGUAAUGGUAACGCGUCUCCCUCCUGAGGAGAAGACUGCGGGUUCGAGUCCCGUACGGAACG [C5A U7C A36G]: the yeast fitness is not above 0.5.
For GUUCAGUUGGCGAAAUGGUAACGCGUCUCCCUCCUAAGGAGAAGCCUGCGGGUUCGAGUCCCGUACGGAACG [C5A U13A A45C] the value was 0.576.
The same measure for GUUCAGUUGGCGCAAUGGUAACGCGUCUUCCUCCUAAGGAGAAGACUGCGGGUUUAAGUCCCGUACGGAACG [C5A U13C C29U C55U G56A]: not above 0.5.
As to GUUCAGUUGGCGAAAUGGUGACGCGUCUCCCUCCUAAGGAGCAGACUGCGGGUUCGAGCCCCGUACGGAACG [C5A U13A A20G A42C U59C], the yeast fitness is not above 0.5.
On to GUUCAGUUGGCGUAAUGGUAACGCGUCUCCCUCCUAAGAAGAAGACUGUGGGUUCGAGUCCCGUACGGAACG [C5A G39A C49U], for which the yeast fitness turned out to be 0.541.
For GUUCAGUUGGCGUAAUGGUAACGCGUCUCCCUCCUAAGGAGAAGACUGCGAGUUCGAGUCACGUACGGAACG [C5A G51A C61A] the value was not above 0.5.
The same measure for GUUCAGUUGGCGUAAUGGUAACGCGUCUCCCUCCUAAAGAGAAGACUGCGGGUUCGAGUCCCGUACGGAACG [C5A G38A]: 0.664; for GUUCAGUUGGCGUAAUGGUAACGCGUCUCCCUCCUAACGAGAAGACUGCGGGUUCGAGUCCCGUACGGAACG [C5A G38C]: 0.732.
Consider GUUCAGUUGGCGUAAUGGUAACGCGUCUCCCUCCUAAGGAAAAGACUGCGGGUUCGGGUCCCGUACGGAACG [C5A G41A A57G], for which the yeast fitness is 0.545.
For GUUCAGUUGGCGUAAUGGUAACGCGUCUCCCUCCUAAGAAGAAGACUGCGGGUUCGAGUCCCGUACGGAACG [C5A G39A] the value was 0.83; for GUUCAGUUGGCGUAAUGGUAACGCGUCUCCCUCCUAAGGAACAGACUGCCGGUUCGAGUCCCGUACGGAGCG [C5A G41A A42C G50C A70G], 0.502.
The same measure for GUUCAGUCGGCGUAAUGGUAACGCGUUUCCCUCCUAAGGGGAAGACUGUGGGUUGGAGUCCCGUACGGAACG [C5A U8C C27U A40G C49U C55G]: not above 0.5; for GUUCAGUUGGCGUAAUGGUAACGCGUCUCCCUCCUAAGGAAAAGACUGCGGGUUCCAGUCCCGUCCGGAACG [C5A G41A G56C A65C]: not above 0.5.
The same measure for GUUCAGUCGACGUAAUGGUAGCGCGUCUCCCUCCUAAGGAGAAGCCUGCGGGUUCCAGUCCCGUACGGAACG [C5A U8C G10A A21G A45C G56C]: not above 0.5; for GUUCAGUUGGCGUAAUGGUAACGCGUCUCCCUCCUAAGGAGAAGACUGCGGGUUCGACUCCCGUACGGACCG [C5A G58C A70C]: 0.644; for GUUCAGUUGGCGUAAUCGUAACGCGUGUCCCUCCUAAGGAGAAGACUGCGGGUUCGAGUCCCGUACGGAACG [C5A G17C C27G]: 0.57.
For GUUCAGUUGGCGUAAUCGUAACGCGUCUCCCUCCUAAGCAGAAGACUGCGGGUUCGAGUCCCGUACGGAACG [C5A G17C G39C], the yeast fitness is not above 0.5.
On to GUUCAGUUGGCGUAAUGGUAACGCGUCUCCCUCCUAAGCAGAAGACUGCGGGUUCGAGUGCAGUACGGAACG [C5A G39C C60G C62A], for which the yeast fitness was not above 0.5.
The same measure for GUUCAGUCGGCGUAAUGGUAACGCGUCUCCCUCCUAAGGAGAAGACUGCGGGUUCGAGUCCCGUACGGAACG [C5A U8C]: 0.929.
The same measure for GUUCAGUUGGCGUAAUGGUAACGCGUCUCCCUCCUAAGGAGAAGACUGCGGGUUCGAGUCCCAUACGGAACG [C5A G63A]: 0.683.
On to GUUCAGUUGGCGUAAUGGUAACGCGUCUCCCUCCUAAGGAGAAGACUGCGGGUUCGAGUCCCUUACGGAACG [C5A G63U], for which the yeast fitness amounted to 0.722.
The same measure for GUUCAGUUGGCGUAAUGAUAACGCGUCUCCCUCCUAAGGAGAAGACUGCGGGUUCGAGUCCCGUACGGAACG [C5A G18A]: 0.818.
For GUUCAGUUGGCGAAAUGGUAACGCGUCUCCCUCCAAAGGAGAAGACUGCGGGUUCGAGCCCCGUACGGAUCG [C5A U13A U35A U59C A70U], the yeast fitness was 0.58.
GUUCAGUUGGCGUAAUCGUAACGCAUCUCCCUCCUAAGGAGAAGACUGCGGGUUCGAGCCCCGUACGGAACG [C5A G17C G25A U59C]: the yeast fitness was not above 0.5.
Regarding GUUCAGUCGGCGCAAUGAUAACGCGUCUCCGUCCUAAGGAGAAGAUUGCGGGUUCGAGUCCCGUACGGAACG [C5A U8C U13C G18A C31G C46U], the yeast fitness was not above 0.5.
The same measure for GUUCAGUUGGCGUAAUGGUAACGCAUCUAUCUCCUAAGGAGAAGACUGCGGGUUCGAGUCCCGUACGGAACG [C5A G25A C29A C30U]: 0.758.
The same measure for GUUCAGUGGGCGUAAUGGUAACGCGUCUCCCUCCUAUGGAGAAGACUGCGACUUCGAGCCCCGUACGGAACG [C5A U8G A37U G51A G52C U59C]: 0.639; for GUUCAGUUGGCGUAAUGCAAACGCGUAUCCCUACUAAGGAGAAGACUGCGGGUUCGAGUCGCGUACGGAGCG [C5A G18C U19A C27A C33A C61G A70G]: not above 0.5.
For GUUCAGUUGGCGUAAUGGUAACGCGUCUCCCUCCUAAGGAGAAGACUCCGCGAUCGAGUCCCGUACGGAACG [C5A G48C G51C U53A], the yeast fitness is not above 0.5.
GUUCAGUUGGCGUAAUGGUAACGCGUCUCCCUCCUAAGGAGAAGACUGCGGGUUCGAGUCCCGUACUGAACG [C5A G67U]: the yeast fitness worked out at 0.865.
For GUUCAGAUGGCGUAAUGGUAACGCCUCUCCCUCCUAAGGAGAAGAUUGCGGGUUCGAGUCCCGUACGGAACG [C5A U7A G25C C46U] the value was not above 0.5.
